An excerpt weighted towards active compounds, which were near 2.9% of everything screened.
TRPC4 act – activators of mouse TRPC4 channel, primary screen, Fluo4 calcium, HEK293 TRPC4beta/mu-opioid cells | Short transient receptor potential channel 4 (Mus musculus), Q9QUQ5 | Fluo4 calcium fluorescence; hits give high values | B-score at 10 µM | 310,000 compounds, 0.49% hits;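 active = B-score above 5 SD of library B-scores, and initial fluorescence ratio not above library mean plus 5 SD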;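 note: positive B-score marks a calcium rise read as TRPC4 activation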
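System – HEK293 cells stably co-expressing mouse TRPC4beta and mu-opioid receptor · Signal – Fluo4 calcium-sensitive dye fluorescence, kinetic, 1 Hz baseline · Benchmarks – buffer (low) and maximal DAMGO (high) · Read-out – B score of integrated fluorescence ratio per well · Incubation – dye loading 45 min room temperature, 110 s kinetic read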
TRPC4 block – inhibitors of mouse TRPC4 channel, primary screen, Fluo4 calcium, HEK293 TRPC4beta/mu-opioid cells; Short transient receptor potential channel 4 (Mus musculus), Q9QUQ5; DAMGO-evoked Fluo4 calcium flux; hits give low values; B-score at 10 µM; 300,000 compounds, 0.39% hits; AID 2247, 2010;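 active = B-score over 3 SD under the library average, no early fluorescence shift, positive overall ratio signal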
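System: stable TRPC4beta/mu-opioid receptor HEK293 cells; Dosing: single-point compound dosing; Measured by: Fluo4 Ca2+ flux fluorescence; Read-out basis: per-well B score of integrated baseline-normalized Fluo4 ratio.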
TRPC6 inh – mouse TRPC6 channel inhibitors, primary screen, cell-based, HEK293, membrane potential dye | ACh-evoked depolarization; hits give low values | B-score at 10 µM | Short transient receptor potential channel 6 (Mus musculus), Q61143 | 310,000 compounds, 1.1% hits;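 active = B-score under library mean minus 3 SD, initial fluorescence not abnormally high, positive integrated signal ratio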;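 note: B-score derived from integrated fluorescence ratio over the kinetic read; more negative B-score means stronger inhibition of depolarization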
TRPC6 activator – mouse TRPC6 channel activators, primary screen, cell-based, HEK293, membrane potential dye; 310,000 compounds, 0.13% hits; Short transient receptor potential channel 6 (Mus musculus), Q61143; HEK293-TRPC6 membrane potential dye fluorescence; hits give high values; B-score at 10 µM;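 active = B-score of the integrated fluorescence ratio above library mean plus 3 SD, and starting fluorescence ratio within library mean plus 5 SD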;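 note: higher score means more depolarization so channel activation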
Kir21 block – inhibitors of mouse Kir2.1 inward-rectifier potassium channel | 310,000 compounds, 0.85% hits | Inward rectifier potassium channel 2 (Mus musculus), P35561 | HEK293-Kir2.1, FluxOR thallium flux fluorescence; hits give low values | B-score at 10 µM;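 active = fluorescence ratio B-score at or below minus 3 SD of library scores, with starting-brightness B-score within 2 SD, cut at about -4.2 in these data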;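 note: channel flux triggered by added potassium and thallium sulfate stimulus; B-score of peak minus minimum fluorescence over baseline after thallium stimulus; more negative B-score means stronger Kir2.1 block with less thallium influx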
Target sequence (P35561 whole entry, looked up): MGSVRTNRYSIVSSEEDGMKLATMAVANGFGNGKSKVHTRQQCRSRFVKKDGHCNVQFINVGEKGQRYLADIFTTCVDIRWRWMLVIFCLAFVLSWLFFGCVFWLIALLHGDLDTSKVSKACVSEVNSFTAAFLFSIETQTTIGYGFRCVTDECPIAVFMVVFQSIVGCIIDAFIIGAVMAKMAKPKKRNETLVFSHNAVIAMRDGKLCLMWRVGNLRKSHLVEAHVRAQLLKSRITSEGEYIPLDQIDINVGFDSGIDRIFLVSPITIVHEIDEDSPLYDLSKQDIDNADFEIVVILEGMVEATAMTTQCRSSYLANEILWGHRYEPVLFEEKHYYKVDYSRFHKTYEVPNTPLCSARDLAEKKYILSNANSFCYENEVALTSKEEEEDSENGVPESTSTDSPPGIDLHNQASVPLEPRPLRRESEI
TRPC4 PAM – positive allosteric modulators of TRPC4, primary screen, cell-based, mouse TRPC4beta, HEK293 mu-opioid, Fluo-4 calcium; B-score at 10 µM; 310,000 compounds, 0.42% hits; Short transient receptor potential channel 4 (Mus musculus), Q9QUQ5; AID 2227, 2009; DAMGO EC20, Fluo-4 Ca2+ flux; hits give high values;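 active = B-score of calcium response area above 5 SD of library B-scores, with initial fluorescence ratio within 5 SD of library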;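 note: B-score of integrated fluorescence ratio over time as area under calcium response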
* hit, by the source's call; i = inactive.

SMILES | TRPC4 act | TRPC4 block | TRPC6 inh | TRPC6 activator | Kir21 block | TRPC4 PAM
O=C(O)C1(P(=O)(c2ccc(Cl)cc2)c2ccc(Cl)cc2)CC1 | i | i | i | i | -2.8 | i
Cc1ccc(C)c(NC(=O)CSc2ncnc3nc[nH]c23)c1 | i | i | i | i | 0.31 | i
O=C(CCCCCNC(=O)c1ccccc1)N=Nc1c(O)[nH]c2c(Br)cc(Br)cc12 | i | i | i | i | 0 | i
COc1ccc(/C=C(\C#N)c2nc3ccccc3[nH]2)cc1O | i | i | i | i | 1.6 | i
O=C1CCC([N+](=O)[O-])C(c2ccc(Br)cc2)N1 (configuration not stated) | i | i | i | i | -0.03 | i
Cc1cc(O)c(C(C)C)cc1NS(=O)(=O)c1ccccc1 | i | i | i | i | -6.8* | i
O=Cc1c(SCCO)nc2ccccn2c1=O | i | i | i | i | -1 | i
CCCCOc1ccc(C(=O)NCC(=O)NCC(c2ccc(OC)cc2)N2CCCC2)cc1 (configuration not stated) | i | i | i | i | 0.04 | 14*
Cc1cc(C)n(-c2nc(NCCN(C)C)c3c4c(sc3n2)CCCC4)n1 | i | i | i | i | -3.6 | i
CC(C)Cc1cc(C(=O)Nc2cc(C(F)(F)F)ccc2Cl)no1 | i | i | i | i | -0.98 | 10*
COc1ccccc1N1CCN(C(=O)c2cc(-c3ccccc3)on2)CC1 | i | i | i | i | 0.16 | i
COc1ccccc1CC(=O)N1CCN(S(=O)(=O)c2ccccc2)CC1 | i | i | i | i | -1.4 | 20*
Cc1ccc(CN=C(Nc2ccccc2)NC2CCCCC2)cc1 | i | i | i | i | -6.5* | i
CC(C)(C)OC(=O)N1CCC[C@H]1c1nnc(SCc2ccccc2Cl)o1 | i | i | i | i | -8* | i
O=C(N[C@@H](c1ccccc1)[C@@H]1C[C@H]1C(=O)NCc1ccccn1)OCc1ccccc1 | i | i | i | i | 1.4 | i
CCCN1CCC(NC(=O)Nc2ccc(F)cc2F)CC1 | 43* | i | i | i | -0.44 | i
CCCOc1ccc(Br)cc1CSC(=N)N | i | i | i | i | -8.2* | i
CCn1c(N2CCN(Cc3ccc([N+](=O)[O-])cc3)CC2)nc2ccccc21 | 124* | i | i | i | 1.1 | 12*
CN(C)C(=O)c1ccc(Nc2nnc(-c3ccc(O)cc3)c3ccccc23)cc1 | 60* | i | i | i | 0.11 | i
Cc1cc(C)c(OCCCCN(C)C)c(Br)c1 | i | i | i | i | -2.5 | i
CCOC(=O)C(C)c1n[nH]c(=O)c2ccccc12 (configuration not stated) | i | i | i | i | 1.2 | 13*
CN(C)CCNC(=O)c1ccc2c(=O)n(Cc3ccc(Cl)cc3)c(=S)[nH]c2c1 | i | i | i | i | -0.78 | i
COC(=O)c1cccc(NC(=S)Nc2cccc(Cl)c2Cl)c1 | i | -6* | i | i | 0.07 | i
COc1cccc(CNC(=O)CCC2CCCN(c3cc(C)nc(N(C)C)n3)C2)c1 (configuration not stated) | i | -6* | i | i | -0.51 | i
CC(=O)OCC1=C(C(=O)O)N2C(=O)C(NC(=O)c3ccc(F)cc3)C2SC1 (configuration not stated) | i | i | i | i | -0.51 | i
SMILES | TRPC4 act | TRPC4 block | TRPC6 inh | TRPC6 activator | Kir21 block | TRPC4 PAM
CCN1CCN(c2ccc(S(=O)(=O)N3CCCCC3)cc2NC(=O)c2cccc(F)c2)CC1 | i | i | i | i | -0.4 | 17*
Cc1cc(C)c2c(N)c3ccccc3nc2n1 | i | i | i | i | 1.1 | i
COc1ccc(C(CNC(=O)c2cc(C)on2)N(C)C)cc1 (configuration not stated) | 84* | i | i | i | 0 | i
CCOc1ccc(N(C)C(=O)CCc2nnc3ccc(N4CCCC4)nn23)cc1 | i | i | i | i | 1.9 | i
O=C(CNC(=O)Cc1cccc2ccccc12)NCc1ccc(F)cc1 | i | i | i | i | -5.2* | i
NC(=O)C1CCN(C2CC(=O)N(Cc3ccc(N4CCCC4=O)cc3)C2=O)CC1 (configuration not stated) | i | i | i | i | 0.62 | i
CN(C(=O)COc1ccccc1C(=O)NCCOc1ccccc1)c1ccccc1 | i | i | i | i | -7.5* | i
O=c1c2ccccc2nc(SCc2ccccc2)n1CC1CCCO1 (configuration not stated) | i | -7* | i | i | -0.35 | i
CCOCCCNC(=O)CN1C(=O)COc2ccc(S(=O)(=O)N3CCOCC3)cc21 | i | i | i | i | -0.2 | i
COc1cccc(NC(=O)C2CC(=O)OC23CCOC(C)(C)C3)c1 (configuration not stated) | i | i | i | i | 0.08 | i
CCOC(=O)c1c(NC(=O)CSc2nnnn2-c2ccccc2)sc2c1CC(C)(C)NC2(C)C | i | i | i | i | -1.5 | i
NNc1ccc(Cc2ccc(Cl)cc2Cl)nn1 | i | i | i | i | 1.1 | 15*
CC1C(=O)N2CCCc3cc(NC(=O)C(=O)NCCc4ccccc4)cc1c32 (configuration not stated) | i | i | i | i | 0.24 | i
Cc1cccc(NC(=O)CSCc2c(C)noc2C)c1C | i | i | i | i | 0.05 | i
CCN(CC)CCNC(=O)CCc1c(C)nc2c(c(C)nn2-c2ccc(C)cc2)c1C | i | i | i | i | -4.5* | i
CNC(=S)N(Cc1cc2cc(C)cc(C)c2[nH]c1=O)C1CCCC1 | i | i | i | i | 1.3 | i
COc1ccc(-c2nn(-c3ccccc3)cc2CNCc2cccnc2)c(F)c1 | 103* | i | i | i | -0.01 | i
